{"source": "ChEMBL document CHEMBL2157991", "about": "“Synthesis and pharmacological evaluation of 2,4-dinitroaryldithiocarbamate derivatives as novel monoacylglycerol lipase inhibitors” (J Med Chem, 2012)", "key": {"[1]": {"test_system": "T1, Monoglyceride lipase (Homo sapiens), Q99685 [C208A,C242A]", "T1 sequence (whole entry)": "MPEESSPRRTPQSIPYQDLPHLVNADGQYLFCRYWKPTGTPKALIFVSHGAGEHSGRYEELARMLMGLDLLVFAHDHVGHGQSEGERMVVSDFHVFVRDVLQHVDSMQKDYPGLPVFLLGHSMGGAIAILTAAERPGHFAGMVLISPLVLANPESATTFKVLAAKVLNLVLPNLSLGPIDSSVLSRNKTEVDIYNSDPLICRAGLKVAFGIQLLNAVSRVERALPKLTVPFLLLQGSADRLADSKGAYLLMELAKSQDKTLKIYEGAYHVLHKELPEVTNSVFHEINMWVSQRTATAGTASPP", "experiment": "Inhibition of human MAGL C208A/C242A mutant expressed in Escherichia coli", "summary_of_the_method": "(§1)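 Homogenates of E. coli expressing wild-type or C201A, C208A, C242A or C208A/C242A mutant MAGL used as enzyme source in the [3H]-2-OG hydrolysis assay; n = 3 in duplicate.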"}, "[2]": {"test_system": "T2, Monoglyceride lipase (Homo sapiens), Q99685 [C242A]", "T2 sequence (whole entry)": "T1 sequence (whole entry) with A208C", "experiment": "Inhibition of human MAGL C242A mutant expressed in Escherichia coli", "summary_of_the_method": "as §1"}, "[3]": {"target": "T3, Monoglyceride lipase (Mus musculus) (UniProt O35678)", "T3 sequence (whole entry)": "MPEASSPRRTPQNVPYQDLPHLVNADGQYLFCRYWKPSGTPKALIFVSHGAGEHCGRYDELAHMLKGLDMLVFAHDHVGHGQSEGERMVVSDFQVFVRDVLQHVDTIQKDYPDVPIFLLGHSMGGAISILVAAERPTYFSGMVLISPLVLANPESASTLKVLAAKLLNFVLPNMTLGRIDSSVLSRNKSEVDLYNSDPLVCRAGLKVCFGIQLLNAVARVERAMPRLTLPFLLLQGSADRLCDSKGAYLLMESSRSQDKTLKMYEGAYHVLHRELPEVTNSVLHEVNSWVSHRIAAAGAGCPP", "experiment": "Inhibition of MAGL in mouse B16 cells assessed as increase in 2-arachidonoylglycerol level at 10 uM after 8 hrs by isotope dilution HPLC-MS method", "format": "cell-based", "summary_of_the_method": "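Murine B16 melanoma cells (MEMα, 10% FBS, 37 °C, 5% CO2), 5 × 10^6 cells/condition seeded 12 h, then exposed 8 h to 10 μM inhibitor or 0.1% DMSO in 1% FBS medium; cells plus medium extracted with chloroform–methanol with d5-2-AG, silica SPE cleanup, 2-AG quantified by APCI-positive HPLC–MS isotope dilution, normalized to vehicle.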"}, "[4]": {"species": "Homo sapiens", "experiment": "Selectivity ratio of IC50 for human recombinant FAAH to IC50 for human recombinant MAGL"}}, "note": "Changes are numbered by the printed parent chain. The source made the active and inactive calls. No cut-off for these calls is given here.", "data": [{"smiles": "CC(C)(C)c1ccc(CN2CCN(C(=S)Sc3ccc([N+](=O)[O-])cc3[N+](=O)[O-])CC2)cc1", "values": [{"measurement": "inhibition", "setting": "[1]", "value": "inactive"}, {"measurement": "inhibition", "setting": "[2]", "value": "inactive"}, {"measurement": "inhibition", "setting": "[3]", "value": "Active"}, {"measurement": "Ratio IC50", "setting": "[4]", "value": 11}]}]}
